Source: ChEMBL document CHEMBL1127326, “Antitumor agents. 148. Synthesis and biological evaluation of novel 4 beta-amino derivatives of etoposide with better pharmacological profiles” (1994)
Several values for one entry are separate records, joined by “and”; a condition that tells them apart may be missing. Identical values can stand only once.

Key:
DMS-273 = experiment: (§1) In vitro anti tumor activity against human tumor small cell lung cancer cell lines was determined; type: functional
Outline: (§2)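 NCI in vitro screen of 54 human tumour lines from eight cancer types. Cells seeded mostly at 20 000/well, preincubated 24 h without drug, then exposed to five 10-fold dilutions for 48 h. Cells fixed in situ, stained with sulforhodamine B, bound dye solubilised and read spectrophotometrically. GI50, TGI (0% growth) and LC50 (-50% growth) were taken from dose-response curves relative to control. Mean-graph midpoints averaged across all lines.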

DMS-114 = experiment: as §1; type: functional; outline: as §2
[1] = test system: Panel (56 tumour cell lines); experiment: In vitro anti tumor activity against human tumor cell lines was determined; type: functional; outline: as §2
SN12C = experiment: (§3) In vitro anti tumor activity against human tumor Renal cancer cell lines was determined; type: functional; outline: as §2
RXF 393 = experiment: as §3; type: functional; outline: as §2
ACHN = experiment: as §3; type: functional; outline: as §2
CAKI-1 = experiment: as §3; type: functional; outline: as §2
UO-31 = experiment: as §3; type: functional; outline: as §2
786-0 = experiment: as §3; type: functional; outline: as §2
TK-10 = experiment: as §3; type: functional; outline: as §2
KB [2] = experiment: 50% reduction in the number of KB ATCC cells; type: functional; conditions: Homo sapiens, read-out: ID50 (the source's name)
Outline: (§4)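 KB cells (parental ATCC line and resistant variants) exposed to drug at five concentrations […] for 3 days. ID50 is the concentration giving 50% reduction in cell number, derived from the degree of inhibition at the five concentrations.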

OVCAR-3 = experiment: (§5) In vitro anti tumor activity against human tumor Ovarian cancer cell lines was determined; type: functional; outline: as §2
IGROV-1 = experiment: as §5; type: functional; outline: as §2
SK-OV-3 = experiment: as §5; type: functional; outline: as §2
OVCAR-8 = experiment: as §5; type: functional; outline: as §2
OVCAR-4 = experiment: as §5; type: functional; outline: as §2
NCI-H23 = experiment: (§6) In vitro anti tumor activity against human non-small cell lung cancer cell lines was determined; conditions: NCI-H23, read-out: Log GI50 (converted)
KB [3] = experiment: Cytotoxicity against KB cells after a 3 day incubation; type: functional, Homo sapiens; conditions: read-out: ID50 (the source's name); outline: as §4
KB [4] = experiment: 50% reduction in the number of KB V20C resistant variant; type: functional, Homo sapiens; conditions: Homo sapiens, KB; read-out: ID50 (the source's name); outline: as §4
Tumor Cell line [5] = experiment: Drug molar concentration required to inhibit 50% of human tumor cell growth; type: functional; conditions: Homo sapiens, Tumor Cell line
Outline: (§7)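 NCI panel of 54 human tumor lines from eight cancer types, mostly seeded at 20 000 cells/well. Cells were preincubated 24 h without drug, then exposed to five 10-fold dilutions for 48 h, fixed and stained with sulforhodamine B, and read spectrophotometrically. Versus control, GI50 (50% growth inhibition), TGI (0% growth) and LC50 (−50% growth) were calculated; mean graph midpoints average all lines.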

KB [6] = experiment: 50% reduction in the number of KB 7D (topoisomerase II, aMDR) resistant variant; type: functional, Homo sapiens; conditions: Homo sapiens, KB; read-out: ID50 (the source's name); outline: as §4
LOX IMVI = experiment: (§8) In vitro anti tumor activity against human melanoma cell lines was determined; type: functional; outline: as §2
UACC-257 = experiment: as §8; type: functional; outline: as §2
M19-MEL = experiment: as §8; type: functional; outline: as §2
SK-MEL-2 = experiment: as §8; type: functional; outline: as §2
SK-MEL-5 = experiment: as §8; type: functional; outline: as §2
SK-MEL-28 = experiment: as §8; type: functional; outline: as §2
Malme-3M = experiment: as §8; type: functional; outline: as §2
M14 = experiment: as §8; type: functional; outline: as §2
UACC-62 = experiment: as §8; type: functional; outline: as §2
MOLT-4 = experiment: (§9) In vitro anti tumor activity against human tumor leukemia cell lines was determined; type: functional; outline: as §2
CCRF-CEM = experiment: as §9; type: functional; outline: as §2
SR = experiment: as §9; type: functional; outline: as §2
K562 = experiment: as §9; type: functional; outline: as §2
RPMI-8226 = experiment: as §9; type: functional; outline: as §2
HL-60 = experiment: as §9; type: functional; outline: as §2
SNB-19 = experiment: (§10) In vitro anti tumor activity against human CNS cancer cell lines was determined; type: functional; outline: as §2
SNB-78 = experiment: as §10; type: functional; outline: as §2
U-251 = experiment: as §10; type: functional; outline: as §2
SF-295 = experiment: as §10; type: functional; outline: as §2
XF498 = experiment: as §10; type: functional; outline: as §2
SF-539 = experiment: as §10; type: functional; outline: as §2
SF-268 = experiment: as §10; type: functional; outline: as §2
SNB-75 = experiment: as §10; type: functional; outline: as §2
LXFL 529 = experiment: as §6; type: functional; outline: as §2
A549 = experiment: as §6; type: functional; outline: as §2
HOP-92 = experiment: as §6; type: functional; outline: as §2
NCI-H226 = experiment: as §6; type: functional; outline: as §2
NCI-H460 = experiment: as §6; type: functional; outline: as §2
EKVX = experiment: as §6; type: functional; outline: as §2
NCI-H522 = experiment: as §6; type: functional; outline: as §2
HOP-62 = experiment: as §6; type: functional; outline: as §2
NCI-H322M = experiment: as §6; type: functional; outline: as §2
KM12 = experiment: (§11) In vitro anti tumor activity against human colon tumor cell lines was determined; type: functional; outline: as §2
COLO 205 = experiment: as §11; type: functional; outline: as §2
HCC 2998 = experiment: as §11; type: functional; outline: as §2
DLD-1 = experiment: as §11; type: functional; outline: as §2
KM-20L2 = experiment: as §11; type: functional; outline: as §2
HT-29 = experiment: as §11; type: functional; outline: as §2
SW-620 = experiment: as §11; type: functional; outline: as §2
HCT-15 = experiment: as §11; type: functional; outline: as §2
HCT-116 = experiment: as §11; type: functional; outline: as §2
Tumor Cell line [7] = experiment: Drug concentration required to inhibit total cell growth; type: functional, Homo sapiens; conditions: read-out: Log TGI (converted); outline: as §7
[8] = biological target: T1, DNA topoisomerase II (Homo sapiens) (UniProt P11388+Q02880); experiment: 50% inhibition of human DNA topoisomerase II; type: protein assay
[9] = biological target: T1, DNA topoisomerase II (Homo sapiens); experiment: 50% inhibition of human DNA topoisomerase II was measured; type: protein assay
Tumor Cell line [10] = experiment: 50% of human tumor cell growth; type: functional; outline: as §7
Tumor Cell line [11] = experiment: Drug concentration required to cause 50% cell death; type: functional, Homo sapiens
Outline: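 NCI in vitro panel of 54 human tumor cell lines from eight cancer types, mostly seeded at 20 000 cells/well and preincubated 24 h without drug. Five 10-fold dilutions were then added for a further 48 h. Cells were fixed in situ and stained with sulforhodamine B, and bound dye was read spectrophotometrically. LC50 (−50% growth versus control) was taken from five-point dose-response curves and reported as the log10 mean-graph midpoint across lines.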

[12] = biological target: T1, DNA topoisomerase II (Homo sapiens); experiment: inhibition of human DNA topoisomerase II; type: protein assay
Nucleic Acid = experiment: Percentage inhibition of cellular protein-DNA complex formation; type: functional; conditions: Homo sapiens

COc1cc([C@@H]2c3cc4c(cc3[C@@H](NC3CCN(Cc5ccccc5)CC3)[C@H]3COC(=O)[C@H]23)OCO4)cc(OC)c1O [listing 1 of 2 here]
GI50 (DMS-273): 21.9 nM | GI50 (DMS-114): 64.6 nM | GI50 [1]: 87.1 nM | GI50 (SN12C): 39.8 nM | GI50 (RXF 393): 398 nM | GI50 (ACHN): 18.2 nM | GI50 (CAKI-1): 275 nM | GI50 (UO-31): 87.1 nM | GI50 (786-0): 33.1 nM | GI50 (TK-10): 195 nM | IC50 (KB [2]): 24 nM | GI50 (OVCAR-3): 302 nM | GI50 (IGROV-1): 38.9 nM | GI50 (SK-OV-3): 53.7 nM | GI50 (OVCAR-8): 97.7 nM | GI50 (OVCAR-4): 1120 nM | GI50 (NCI-H23): 40.7 nM | IC50 (KB [3]; Homo sapiens, KB, 72 h): 21 nM | IC50 (KB [4]): 21.5 nM | GI50 (Tumor Cell line [5]): 87.1 nM | IC50 (KB [6]): 97.5 nM | GI50 (LOX IMVI): 34.7 nM | GI50 (UACC-257): 257 nM | GI50 (M19-MEL): 204 nM | GI50 (SK-MEL-2): 240 nM | GI50 (SK-MEL-5): 74.1 nM | GI50 (SK-MEL-28): 324 nM | GI50 (Malme-3M): 112 nM | GI50 (M14): 47.9 nM | GI50 (UACC-62): 36.3 nM | GI50 (MOLT-4): < 10 nM | GI50 (CCRF-CEM): 22.4 nM | GI50 (SR): 10 nM | GI50 (K562): 123 nM | GI50 (RPMI-8226): 53.7 nM | GI50 (HL-60): 13.8 nM | GI50 (SNB-19): 93.3 nM | GI50 (SNB-78): 933 nM | GI50 (U-251): 26.3 nM | GI50 (SF-295): 36.3 nM | GI50 (XF498): 132 nM | GI50 (SF-539): 53.7 nM | GI50 (SF-268): 129 nM | GI50 (SNB-75): 219 nM | GI50 (LXFL 529): 437 nM | GI50 (A549): 13.8 nM | GI50 (HOP-92): 25.7 nM | GI50 (NCI-H226): 11 nM | GI50 (NCI-H460): < 10 nM | GI50 (EKVX): 776 nM | GI50 (NCI-H522): 83.2 nM | GI50 (HOP-62): 26.9 nM | GI50 (NCI-H322M): 1070 nM | GI50 (KM12): 204 nM | GI50 (COLO 205): 178 nM | GI50 (HCC 2998): 174 nM | GI50 (DLD-1): 427 nM | GI50 (KM-20L2): 204 nM | GI50 (HT-29): 138 nM | GI50 (SW-620): 75.9 nM | GI50 (HCT-15): 123 nM | GI50 (HCT-116): 151 nM | TGI (Tumor Cell line [7]): 525 nM

COc1cc([C@@H]2c3cc4c(cc3[C@@H](NC3CCN(Cc5ccccc5)CC3)[C@H]3COC(=O)[C@H]23)OCO4)cc(OC)c1O [listing 2 of 2 here]
ID50 [8]: 100000 nM | ID50 [9]: 50000 nM

COc1cc([C@@H]2c3cc4c(cc3[C@@H](NCCN3CCOCC3)[C@H]3COC(=O)[C@H]23)OCO4)cc(OC)c1O
ID50 [8]: 50000 nM

COc1cc([C@@H]2c3cc4c(cc3[C@@H](NCCN3CCCCC3)[C@H]3COC(=O)[C@H]23)OCO4)cc(OC)c1O [listing 1 of 2 here]
GI50 (Tumor Cell line [10]): 372 nM | IC50 (KB [3]): 1400 nM | LC50 (Tumor Cell line [11]): 30900 nM | TGI (Tumor Cell line [7]): 3310 nM

COc1cc([C@@H]2c3cc4c(cc3[C@@H](NCCCN(C)C)[C@H]3COC(=O)[C@H]23)OCO4)cc(OC)c1O
IC50 (KB [3]): 1150 nM | LC50 (Tumor Cell line [11]; Homo sapiens, Tumor Cell line): 13500 nM | GI50 (Tumor Cell line [5]): 550 nM | TGI (Tumor Cell line [7]; Homo sapiens, Tumor Cell line): 2820 nM

COc1cc([C@@H]2c3cc4c(cc3[C@@H](NCCN3CCCCC3)[C@H]3COC(=O)[C@H]23)OCO4)cc(OC)c1O [listing 2 of 2 here]
ID50 [12]: 50000 nM and 25000 nM | Complex formation (Nucleic Acid): 183% and 190%
